Experimental data reported in ChEMBL document CHEMBL3112482, “Nonclassical antifolates, part 5. Benzodiazepine analogs as a new class of DHFR inhibitors: synthesis, antitumor testing and molecular modeling study” (Eur J Med Chem, 2014).

Assays:
Format in all cases: functional
[1] = Cytotoxicity against human melanoma cells at 10 uM after 48 hrs; details: Melanoma cell; for CC50: read-out: LC50 (the source's name)
Outline: (§1)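 Single-dose primary screen in the NCI 60 human tumour cell line panel, run at the NCI facility. The panel covers nine subpanels: leukaemia, non-small cell lung, colon, CNS, melanoma, ovarian, renal, prostate and breast. Read-out was percent growth of treated cells, shown as a mean graph and reported as percent growth inhibition.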

[2] = Cytotoxicity against human prostate cancer cells at 10 uM after 48 hrs; details: Cancer cell lines
MDA-MB-435 = experiment: Growth inhibition of human MDA-MB-435 cells at 10 uM after 48 hrs; details: MDA-MB-435, 48 h, read-out: GI; outline: as §1
[3] = Cytotoxicity against human colon cancer cells at 10 uM after 48 hrs; details: Cancer cell lines; for CC50: read-out: LC50 (the source's name); outline: as §1
NCI-H226 = experiment: Growth inhibition of human NCI-H226 cells at 10 uM after 48 hrs; details: NCI-H226, 48 h, read-out: GI; outline: as §1
M14 = experiment: Growth inhibition of human M14 cells at 10 uM after 48 hrs; details: M14, 48 h, read-out: GI; outline: as §1
SK-MEL-2 = experiment: Growth inhibition of human SK-MEL-2 cells at 10 uM after 48 hrs; details: SK-MEL-2, 48 h, read-out: GI
Outline: (§2)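 NCI 60-cell-line disease-oriented human tumor panel, single-dose primary screen at 10 µM. Data given as mean-graph percent growth of treated cells, reported as percent growth inhibition (GI %).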

[4] = Cytotoxicity against human breast cancer cells at 10 uM after 48 hrs; details: Cancer cell lines; outline: as §1
HOP-62 = experiment: Growth inhibition of human HOP62 cells at 10 uM after 48 hrs; details: HOP-62, 48 h, read-out: GI; outline: as §1
[5] = Cytotoxicity against human renal cancer cells at 10 uM after 48 hrs; details: Cancer cell lines
SN12C = experiment: Growth inhibition of human SN12C cells at 10 uM after 48 hrs; details: read-out: GI; outline: as §2
MOLT-4 = experiment: Growth inhibition of human MOLT4 cells at 10 uM after 48 hrs; details: MOLT-4, 48 h, read-out: GI; outline: as §1
OVCAR-8 = experiment: Growth inhibition of human OVCAR8 cells at 10 uM after 48 hrs; details: OVCAR-8, 48 h, read-out: GI; outline: as §1
[6] = Cytotoxicity against human non-small cell lung cancer cells at 10 uM after 48 hrs; details: Cancer cell lines; for CC50: read-out: LC50 (the source's name); outline: as §1
COLO 205 = experiment: Growth inhibition of human COLO205 cells at 10 uM after 48 hrs; details: COLO 205, 48 h, read-out: GI; outline: as §1
Malme-3M = experiment: Growth inhibition of human MALME-3M cells at 10 uM after 48 hrs; details: read-out: GI; outline: as §1
HT-29 = experiment: Growth inhibition of human HT-29 cells at 10 uM after 48 hrs; details: HT-29, 48 h, read-out: GI; outline: as §1
BT-549 = experiment: Growth inhibition of human BT549 cells at 10 uM after 48 hrs; details: BT-549, 48 h, read-out: GI; outline: as §1
[7] = Cytotoxicity against human CNS cancer cells at 10 uM after 48 hrs; details: Cancer cell lines; for CC50: read-out: LC50 (the source's name)
UACC-62 = experiment: Growth inhibition of human UACC62 cells at 10 uM after 48 hrs; details: UACC-62, 48 h, read-out: GI; outline: as §2
SF-295 = experiment: Growth inhibition of human SF295 cells at 10 uM after 48 hrs; details: SF-295, 48 h, read-out: GI; outline: as §2
A549 = experiment: Growth inhibition of human A549 cells at 10 uM after 48 hrs; details: A549, 48 h, read-out: GI; outline: as §1
RPMI-8226 = experiment: Growth inhibition of human RPMI8226 cells at 10 uM after 48 hrs; details: RPMI-8226, 48 h, read-out: GI; outline: as §1
LOX IMVI = experiment: Growth inhibition of human LOXIMVI cells at 10 uM after 48 hrs; details: read-out: GI; outline: as §1
OVCAR-3 = experiment: Growth inhibition of human OVCAR3 cells at 10 uM after 48 hrs; details: OVCAR-3, 48 h, read-out: GI; outline: as §1
NCI-H522 = experiment: Growth inhibition of human NCI-H522 cells at 10 uM after 48 hrs; details: NCI-H522, 48 h, read-out: GI; outline: as §1
U-251 = experiment: Growth inhibition of human U251 cells at 10 uM after 48 hrs; details: U-251, 48 h, read-out: GI; outline: as §2
HCT-15 = experiment: Growth inhibition of human HCT15 cells at 10 uM after 48 hrs; details: HCT-15, 48 h, read-out: GI; outline: as §1
Cancer cell lines [8] = experiment: Ratio of 5-FU TGI to compound TGI for human breast cancer cells
Cancer cell lines [9] = experiment: Ratio of 5-FU LC50 to compound LC50 for human ovarian cancer cells
Outline: (§3)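 Compounds passing the NCI single-dose primary screen were retested across the 60 human tumour cell lines (nine subpanels) over a 5-log dose range. GI50, TGI and LC50 were recorded for each cell line, with 5-fluorouracil run as the reference drug. Subpanel values for compound and 5-FU were then compared.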

Cancer cell lines [10] = experiment: Ratio of 5-FU LC50 to compound LC50 for human CNS cancer cells; outline: as §3
Cancer cell lines [11] = experiment: Ratio of 5-FU LC50 to compound LC50 for human colon cancer cells; outline: as §3
Cancer cell lines [12] = experiment: Ratio of 5-FU TGI to compound TGI for human colon cancer cells
Cancer cell lines [13] = experiment: Ratio of 5-FU TGI to compound TGI for human non-small cell lung cancer cells
Cancer cell lines [14] = experiment: Ratio of 5-FU GI50 to compound GI50 for human ovarian cancer cells; outline: as §3
Cancer cell lines [15] = experiment: Ratio of 5-FU GI50 to compound GI50 for human renal cancer cells; outline: as §3
Cancer cell lines [16] = experiment: Ratio of 5-FU GI50 to compound GI50 for human prostate cancer cells; outline: as §3
Melanoma cell [17] = experiment: Ratio of 5-FU GI50 to compound GI50 for human melanoma cells; outline: as §3
Cancer cell lines [18] = experiment: Ratio of 5-FU LC50 to compound LC50 for human breast cancer cells; outline: as §3
Cancer cell lines [19] = experiment: Ratio of 5-FU GI50 to compound GI50 for human CNS cancer cells; outline: as §3
Cancer cell lines [20] = experiment: Ratio of 5-FU GI50 to compound GI50 for human colon cancer cells; outline: as §3
Melanoma cell [21] = experiment: Ratio of 5-FU LC50 to compound LC50 for human melanoma cells; outline: as §3
Cancer cell lines [22] = experiment: Ratio of 5-FU TGI to compound TGI for human ovarian cancer cells
Leukemia cell [23] = experiment: Ratio of 5-FU LC50 to compound LC50 for human leukemia cells; outline: as §3
Cancer cell lines [24] = experiment: Ratio of 5-FU TGI to compound TGI for human renal cancer cells
Leukemia cell [25] = experiment: Ratio of 5-FU TGI to compound TGI for human leukemia cells

SMILES: COc1ccc(/C=C2\CCCc3c2nc(N)nc3-c2ccc(OC)c(OC)c2)cc1OC
- GI50 [1]: 5.5 µM
- TGI [1]: 73.4 µM
- CC50 [1]: 95.6 µM
- GI50 [2]: 5.1 µM
- LC50 [2]: > 100 µM
- TGI [2]: > 100 µM
- inhibition of growth at 10 µM (MDA-MB-435): 69.2%
- GI50 [3]: 17.4 µM
- TGI [3]: 75.8 µM
- CC50 [3]: 89.8 µM
- inhibition of growth at 10 µM (NCI-H226): 65.9%
- inhibition of growth at 10 µM (M14): 42.7%
- inhibition of growth at 10 µM (SK-MEL-2): 43.2%
- GI50 [4]: 3.9 µM
- LC50 (concentration killing 50% of cells) [4]: > 100 µM
- TGI [4]: 87.3 µM
- inhibition of growth at 10 µM (HOP-62): 43%
- CC50 [5]: 93.6 µM
- GI50 [5]: 7.8 µM
- TGI [5]: 66.7 µM
- inhibition of growth at 10 µM (SN12C): 42.6%
- inhibition of growth at 10 µM (MOLT-4): 46.9%
- inhibition of growth at 10 µM (OVCAR-8): 89.4%
- GI50 [6]: 22.1 µM
- TGI [6]: 71.1 µM
- CC50 [6]: 94.3 µM
- inhibition of growth at 10 µM (COLO 205): 54%
- inhibition of growth at 10 µM (Malme-3M): 47.5%
- inhibition of growth at 10 µM (HT-29): 75.8%
- inhibition of growth at 10 µM (BT-549): 63.9%
- GI50 [7]: 26.7 µM
- TGI [7]: 85.7 µM
- CC50 [7]: > 100 µM
- inhibition of growth at 10 µM (UACC-62): 47.2%
- inhibition of growth at 10 µM (SF-295): < 30%
- inhibition of growth at 10 µM (A549): 41.2%
- inhibition of growth at 10 µM (RPMI-8226): 84.8%
- inhibition of growth at 10 µM (LOX IMVI): 87.1%
- inhibition of growth at 10 µM (OVCAR-3): 89.2%
- inhibition of growth at 10 µM (NCI-H522): 83.3%
- inhibition of growth at 10 µM (U-251): 62.2%
- inhibition of growth at 10 µM (HCT-15): 64.1%

SMILES: COc1cc(/C=C2\CCCc3c2nc(C)nc3-c2cc(OC)c(OC)c(OC)c2)cc(OC)c1OC
- GI50 [1]: 1.4 µM
- TGI [1]: 3.1 µM
- CC50 [1]: > 100 µM
- GI50 [2]: 1.8 µM
- LC50 [2]: > 100 µM
- TGI [2]: > 100 µM
- Ratio (Cancer cell lines [8]): 15
- inhibition of growth at 10 µM (MDA-MB-435): 94.8%
- RatioLC50 (Cancer cell lines [9]): 15
- GI50 [3]: 0.9 µM
- TGI [3]: 67.3 µM
- CC50 [3]: 76.2 µM
- RatioLC50 (Cancer cell lines [10]): 15
- inhibition of growth at 10 µM (NCI-H226): 62.4%
- RatioLC50 (Cancer cell lines [11]): 15
- inhibition of growth at 10 µM (SK-MEL-2): 73.4%
- Ratio (Cancer cell lines [12]): 15
- Ratio (Cancer cell lines [13]): 15
- GI50 [4]: 2.6 µM
- LC50 (concentration killing 50% of cells) [4]: > 100 µM
- TGI [4]: 80.8 µM
- inhibition of growth at 10 µM (HOP-62): 78%
- CC50 [5]: > 100 µM
- GI50 [5]: 2.2 µM
- TGI [5]: 42 µM
- inhibition of growth at 10 µM (SN12C): 89.2%
- RatioGI50 (Cancer cell lines [14]): 15
- inhibition of growth at 10 µM (OVCAR-8): 94.1%
- RatioGI50 (Cancer cell lines [15]): 15
- GI50 [6]: 2.7 µM
- TGI [6]: > 100 µM
- CC50 [6]: > 100 µM
- inhibition of growth at 10 µM (COLO 205): 80.9%
- inhibition of growth at 10 µM (Malme-3M): 69.8%
- RatioGI50 (Cancer cell lines [16]): 15
- inhibition of growth at 10 µM (HT-29): 92.1%
- inhibition of growth at 10 µM (BT-549): 97.1%
- GI50 [7]: 34.5 µM
- TGI [7]: > 100 µM
- CC50 [7]: > 100 µM
- RatioGI50 (Melanoma cell [17]): 15
- RatioLC50 (Cancer cell lines [18]): 15
- RatioGI50 (Cancer cell lines [19]): 15
- inhibition of growth at 10 µM (UACC-62): 91%
- RatioGI50 (Cancer cell lines [20]): 15
- inhibition of growth at 10 µM (A549): 83.8%
- RatioLC50 (Melanoma cell [21]): 15
- Ratio (Cancer cell lines [22]): 15
- RatioLC50 (Leukemia cell [23]): 15
- inhibition of growth at 10 µM (OVCAR-3): 72%
- Ratio (Cancer cell lines [24]): 15
- inhibition of growth at 10 µM (NCI-H522): 48.2%
- inhibition of growth at 10 µM (U-251): 90.2%
- inhibition of growth at 10 µM (HCT-15): 95.8%
- Ratio (Leukemia cell [25]): 15
